Measured values published in the M2OR odorant receptor database.
Changes are numbered by the printed parent chain.

Experiments:
Conditions in all cases: stereoisomer not certain
[1] = target: T1, OR6S1 (Homo sapiens) (UniProt Q8NH40)
T1 sequence (whole entry): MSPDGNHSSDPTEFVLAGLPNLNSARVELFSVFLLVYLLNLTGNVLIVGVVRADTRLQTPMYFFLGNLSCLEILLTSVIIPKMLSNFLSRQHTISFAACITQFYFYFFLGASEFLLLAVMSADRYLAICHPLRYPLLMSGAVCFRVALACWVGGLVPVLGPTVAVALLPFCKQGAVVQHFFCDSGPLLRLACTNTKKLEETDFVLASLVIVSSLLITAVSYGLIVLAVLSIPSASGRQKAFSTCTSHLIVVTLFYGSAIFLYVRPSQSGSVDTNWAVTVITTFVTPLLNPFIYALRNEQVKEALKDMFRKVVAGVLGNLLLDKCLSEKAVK
Method in brief: (§1)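 Whether a receptor–molecule pair is responsive (active) rests on the original authors' judgment that its measured signal was statistically different from baseline. Pairs without that judgment are non-responsive (inactive). Sources used varied assay methods, commonly transient luciferase assays in mammalian cell lines.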

[2] = target: T2, OR6T1 (Homo sapiens) (UniProt Q8NGN1)
T2 sequence (whole entry): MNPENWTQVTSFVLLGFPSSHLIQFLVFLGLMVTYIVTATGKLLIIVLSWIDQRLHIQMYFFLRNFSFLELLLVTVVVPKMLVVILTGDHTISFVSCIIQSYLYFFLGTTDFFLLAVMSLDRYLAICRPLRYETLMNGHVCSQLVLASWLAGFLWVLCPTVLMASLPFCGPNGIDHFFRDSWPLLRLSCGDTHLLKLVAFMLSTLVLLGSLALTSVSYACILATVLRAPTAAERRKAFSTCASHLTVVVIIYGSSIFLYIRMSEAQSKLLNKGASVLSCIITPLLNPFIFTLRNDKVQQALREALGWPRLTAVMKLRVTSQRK
Method in brief: as §1

[3] = target: T3, OR6V1 (Homo sapiens) (UniProt Q8N148)
T3 sequence (whole entry): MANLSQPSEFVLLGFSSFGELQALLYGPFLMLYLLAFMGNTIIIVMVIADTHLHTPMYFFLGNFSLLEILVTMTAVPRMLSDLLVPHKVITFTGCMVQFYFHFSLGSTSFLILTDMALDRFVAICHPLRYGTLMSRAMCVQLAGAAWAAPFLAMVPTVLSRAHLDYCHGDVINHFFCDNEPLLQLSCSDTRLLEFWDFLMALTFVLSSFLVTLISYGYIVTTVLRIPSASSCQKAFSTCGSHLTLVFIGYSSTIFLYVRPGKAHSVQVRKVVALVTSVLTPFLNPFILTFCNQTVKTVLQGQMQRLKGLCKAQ
Method in brief: as §1

[4] = target: T4, OR6X1 (Homo sapiens) (UniProt Q8NH79)
T4 sequence (whole entry): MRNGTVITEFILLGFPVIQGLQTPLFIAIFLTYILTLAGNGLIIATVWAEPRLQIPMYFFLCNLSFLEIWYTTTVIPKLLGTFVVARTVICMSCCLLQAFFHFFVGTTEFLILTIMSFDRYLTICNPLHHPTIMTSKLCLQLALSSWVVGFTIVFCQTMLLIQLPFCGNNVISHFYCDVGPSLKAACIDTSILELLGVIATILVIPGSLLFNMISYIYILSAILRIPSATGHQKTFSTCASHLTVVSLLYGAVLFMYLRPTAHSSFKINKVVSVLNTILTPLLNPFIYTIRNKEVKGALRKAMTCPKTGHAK
Method in brief: as §1

[5] = target: T5, OR6Y1 (Homo sapiens) (UniProt Q8NGX8)
T5 sequence (whole entry): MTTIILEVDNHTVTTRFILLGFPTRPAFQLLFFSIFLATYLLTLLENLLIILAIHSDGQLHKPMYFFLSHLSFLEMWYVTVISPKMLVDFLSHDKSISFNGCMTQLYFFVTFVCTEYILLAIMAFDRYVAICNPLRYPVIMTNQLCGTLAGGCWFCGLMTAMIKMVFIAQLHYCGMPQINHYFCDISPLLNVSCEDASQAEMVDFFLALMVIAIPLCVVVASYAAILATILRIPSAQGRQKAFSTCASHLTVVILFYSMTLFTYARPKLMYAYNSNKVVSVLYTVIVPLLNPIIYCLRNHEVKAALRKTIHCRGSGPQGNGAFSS
Method in brief: as §1

[6] = target: T6, OR7A10 (Homo sapiens) (UniProt O76100)
T6 sequence (whole entry): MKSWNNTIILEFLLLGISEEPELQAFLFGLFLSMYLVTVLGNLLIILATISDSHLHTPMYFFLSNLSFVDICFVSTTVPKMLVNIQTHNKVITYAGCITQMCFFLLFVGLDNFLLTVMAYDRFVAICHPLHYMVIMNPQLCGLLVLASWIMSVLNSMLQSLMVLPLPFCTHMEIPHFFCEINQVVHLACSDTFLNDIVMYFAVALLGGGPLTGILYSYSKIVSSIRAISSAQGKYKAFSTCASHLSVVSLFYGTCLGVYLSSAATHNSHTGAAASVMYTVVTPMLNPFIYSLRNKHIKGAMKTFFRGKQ
Method in brief: as §1

[7] = target: T7, OR7A17 (Homo sapiens) (UniProt O14581)
T7 sequence (whole entry): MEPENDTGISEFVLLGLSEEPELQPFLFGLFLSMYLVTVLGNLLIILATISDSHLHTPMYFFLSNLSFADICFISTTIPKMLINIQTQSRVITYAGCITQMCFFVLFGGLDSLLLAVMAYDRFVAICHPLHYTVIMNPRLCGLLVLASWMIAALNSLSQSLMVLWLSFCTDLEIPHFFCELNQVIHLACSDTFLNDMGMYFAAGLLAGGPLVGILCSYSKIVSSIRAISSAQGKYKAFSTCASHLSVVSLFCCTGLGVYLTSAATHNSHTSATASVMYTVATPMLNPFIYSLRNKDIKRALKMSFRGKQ
Method in brief: as §1

[8] = target: T8, OR7A5 (Homo sapiens) (UniProt Q15622)
T8 sequence (whole entry): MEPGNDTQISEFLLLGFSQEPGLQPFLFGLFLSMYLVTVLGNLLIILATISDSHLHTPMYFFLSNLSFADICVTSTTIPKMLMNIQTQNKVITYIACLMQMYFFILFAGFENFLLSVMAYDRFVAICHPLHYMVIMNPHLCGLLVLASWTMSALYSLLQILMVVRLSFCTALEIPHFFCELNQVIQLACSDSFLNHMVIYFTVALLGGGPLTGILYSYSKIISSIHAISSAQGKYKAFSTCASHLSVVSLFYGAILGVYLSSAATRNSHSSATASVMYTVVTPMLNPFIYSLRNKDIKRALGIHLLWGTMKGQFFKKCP
Method in brief: as §1

[9] = target: T9, OR7C1 (Homo sapiens) (UniProt O76099)
T9 sequence (whole entry): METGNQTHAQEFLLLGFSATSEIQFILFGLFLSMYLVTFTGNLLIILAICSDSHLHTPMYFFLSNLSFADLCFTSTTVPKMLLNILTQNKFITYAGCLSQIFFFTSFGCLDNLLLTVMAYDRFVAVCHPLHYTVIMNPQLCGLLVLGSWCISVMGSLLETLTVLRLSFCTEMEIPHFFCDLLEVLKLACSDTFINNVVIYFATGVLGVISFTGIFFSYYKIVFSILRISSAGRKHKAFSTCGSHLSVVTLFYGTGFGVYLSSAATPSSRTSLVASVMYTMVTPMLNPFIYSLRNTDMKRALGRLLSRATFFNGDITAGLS
Method in brief: as §1

[10] = target: T10, OR7C2 (Homo sapiens) (UniProt O60412)
T10 sequence (whole entry): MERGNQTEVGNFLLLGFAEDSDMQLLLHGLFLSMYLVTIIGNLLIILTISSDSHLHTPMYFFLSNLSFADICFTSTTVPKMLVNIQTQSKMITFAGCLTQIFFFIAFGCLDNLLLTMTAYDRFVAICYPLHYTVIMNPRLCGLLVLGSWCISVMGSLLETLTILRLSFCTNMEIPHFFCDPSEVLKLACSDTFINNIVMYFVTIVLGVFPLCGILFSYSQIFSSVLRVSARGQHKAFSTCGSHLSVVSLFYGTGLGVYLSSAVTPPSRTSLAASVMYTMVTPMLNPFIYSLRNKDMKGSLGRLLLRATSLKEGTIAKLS
Method in brief: as §1

[11] = target: T11, OR7D2 (Homo sapiens) (UniProt Q96RA2)
T11 sequence (whole entry): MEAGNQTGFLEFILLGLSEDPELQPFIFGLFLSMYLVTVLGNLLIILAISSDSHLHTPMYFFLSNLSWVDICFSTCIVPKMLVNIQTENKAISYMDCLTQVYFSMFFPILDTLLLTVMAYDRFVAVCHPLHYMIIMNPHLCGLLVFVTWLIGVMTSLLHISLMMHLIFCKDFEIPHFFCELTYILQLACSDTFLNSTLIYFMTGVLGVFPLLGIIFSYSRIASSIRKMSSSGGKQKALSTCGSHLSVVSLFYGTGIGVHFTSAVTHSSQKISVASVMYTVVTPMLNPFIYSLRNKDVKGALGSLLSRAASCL
Method in brief: as §1

[12] = target: T12, OR7D4 (Homo sapiens) (UniProt Q8NG98)
T12 sequence (whole entry): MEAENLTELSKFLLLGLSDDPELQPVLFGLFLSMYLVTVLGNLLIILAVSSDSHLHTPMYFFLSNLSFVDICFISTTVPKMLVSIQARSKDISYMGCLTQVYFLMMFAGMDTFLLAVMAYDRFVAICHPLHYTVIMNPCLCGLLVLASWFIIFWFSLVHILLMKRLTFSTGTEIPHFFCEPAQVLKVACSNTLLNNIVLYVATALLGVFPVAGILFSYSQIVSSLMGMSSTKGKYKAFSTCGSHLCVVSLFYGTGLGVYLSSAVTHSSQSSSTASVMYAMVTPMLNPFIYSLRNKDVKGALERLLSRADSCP
Method in brief: as §1

[13] = target: T13, OR7E24 (Homo sapiens) (UniProt Q6IFN5)
T13 sequence (whole entry): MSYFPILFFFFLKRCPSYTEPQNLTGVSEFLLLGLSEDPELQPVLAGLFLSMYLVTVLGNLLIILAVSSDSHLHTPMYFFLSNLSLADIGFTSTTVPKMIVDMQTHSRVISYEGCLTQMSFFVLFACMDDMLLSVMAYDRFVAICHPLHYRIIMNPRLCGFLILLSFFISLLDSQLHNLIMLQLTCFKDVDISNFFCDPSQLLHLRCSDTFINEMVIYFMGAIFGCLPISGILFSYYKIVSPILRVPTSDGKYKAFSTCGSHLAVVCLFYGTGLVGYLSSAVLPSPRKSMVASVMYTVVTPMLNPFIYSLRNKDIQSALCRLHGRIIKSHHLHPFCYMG
Method in brief: as §1

[14] = target: T14, OR7G1 (Homo sapiens) (UniProt Q8NGA0)
T14 sequence (whole entry): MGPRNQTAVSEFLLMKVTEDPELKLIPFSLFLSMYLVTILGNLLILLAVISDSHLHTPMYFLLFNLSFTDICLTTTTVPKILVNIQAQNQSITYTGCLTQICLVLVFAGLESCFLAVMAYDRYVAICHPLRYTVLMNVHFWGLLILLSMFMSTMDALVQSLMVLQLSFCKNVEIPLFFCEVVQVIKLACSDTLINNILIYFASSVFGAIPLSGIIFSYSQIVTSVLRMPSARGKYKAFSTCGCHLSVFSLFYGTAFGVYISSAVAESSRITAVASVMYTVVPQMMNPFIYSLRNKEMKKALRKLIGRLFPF
Method in brief: as §1

[15] = tested on: T15, OR6S1 T42I V156I
T15 sequence (whole entry): T1 sequence (whole entry) with T42I, V156I
Method in brief: as §1

[16] = tested on: T16, OR6T1 N2D
T16 sequence (whole entry): T2 sequence (whole entry) with N2D
Method in brief: as §1

[17] = tested on: T17, OR7A5 M81I
T17 sequence (whole entry): T8 sequence (whole entry) with M81I
Method in brief: as §1

[18] = tested on: T18, OR7C1 V126I E171K
T18 sequence (whole entry): T9 sequence (whole entry) with V126I, E171K
Method in brief: as §1

[19] = tested on: T19, OR7D4 R88W
T19 sequence (whole entry): T12 sequence (whole entry) with R88W
Method in brief: as §1

[20] = tested on: T20, OR7D4
T20 sequence (whole entry): T12 sequence (whole entry) with R88W, T133M
Method in brief: as §1

Measured: odorant receptor agonist call;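 note: active if original authors judged signal statistically different from baseline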

CC(=O)c1c(C)c([N+](=O)[O-])c(C(C)(C)C)c([N+](=O)[O-])c1C
not listed: [15] | [16] | [17] | [18] | [19] | [20]
inactive: all other assays above

CCC1OC(=O)C(O)=C1C (stereo unspecified)
inactive: all assays above

CC1CCCCCCCCCCCCC(=O)C1 (stereo unspecified)
not listed: [15] | [16] | [17] | [18] | [19] | [20]
inactive: all other assays above

CCCCCC(=O)C(C)C(C)=O (stereo unspecified)
not listed: [15] | [16] | [17] | [18] | [19] | [20]
inactive: all other assays above

CCCCCC(S)C(C)CO (stereo unspecified)
not listed: [15] | [16] | [17] | [18] | [19] | [20]
inactive: all other assays above

CCC1OC(C)=C(O)C1=O (stereo unspecified)
inactive: all assays above

CC1=NC(C)C(C)S1 (stereo unspecified)
inactive: all assays above

CC1=C(O)C(=O)C(C)O1 (stereo unspecified)
inactive: all assays above
